Bioassay records as filed in PubChem BioAssay.
Rows were chosen to be rich in hits. Some 2.3% of all compounds tested hit in one or more screens of this group.
PLCg1 inh = inhibitors of human phospholipase C gamma1; 370,000 tested, 0.84% active; inhibition, % at 12.2 µM; AID 720700; purified PLC-gamma1, fluorogenic substrate, fluorescence; in the data active means inhibition above about 9.5%
TbMetRS inhib = Trypanosoma brucei MetRS inhibition. inhibition, % at 11.9 µM. purified T. brucei MetRS, ATP depletion, Kinase-Glo luminescence. 360,000 tested, 0.4% active;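 active means inhibition above a per-plate cutoff of the control wells' mean inhibition plus 3 SD, cut at about 5.5% in these data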;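 further: 0% = DMSO wells median and 100% = median of wells with control inhibitor compound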
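System: purified T. brucei MetRS enzyme / Detection: Kinase-Glo luciferase luminescence reporting remaining unconsumed ATP / Medium: HEPES buffer with MgCl2, KCl, DTT, spermine, BSA, pyrophosphatase / Replication: singlicate, one well per compound / Evaluation: percent inhibition relative to median high and low control wells / Schedule: 2 h aminoacylation at 25 °C after 15 min preincubation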
ADAM10 inh = ADAM10 inhibition, QFRET primary screen; O14672; inhibition, % at 7 µM; recombinant ADAM10, EDANS/DABCYL FRET peptide cleavage, 3 h; AID 720582; 370,000 tested, 0.62% active;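 active means inhibition above a per-campaign cutoff equal to the mean of compounds falling between control-based bounds plus 3 SD, cut at about 20% in these data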;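 further: 0% = DMSO wells while the 100% control is not disclosed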
PLC-beta3 inh = PLC-beta3 (human) inhibition, primary screen; Q01970; inhibition, % at 12.2 µM; Purified PLC-beta3, fluorogenic substrate, fluorescence; 370,000 tested, 0.18% active; in the data active means inhibition above about 11%;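 further: 0% = median of compound wells on plate and 100% = full blocker control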
ADAM17 inh = ADAM17 inhibition, QFRET primary screen | recombinant ADAM17, EDANS/DABCYL FRET peptide cleavage | P78536 | inhibition, % at 6.95 µM | AID 720648 | 370,000 tested, 0.83% active;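 active means inhibition above the mean of compounds lying between control limits plus 3 SD, set per campaign, cut at about 8.5% in these data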;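 further: 0% = DMSO-only wells as the low control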
ADAM10 confirm = confirmation of inhibitors of human ADAM10. shares compounds with ADAM10 inh. 2,100 tested, 1% active. ADAM10 QFRET peptide cleavage, EDANS fluorescence. inhibition, % at 6.95 µM;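 active means inhibition above about 20% chosen separately for each screening run, limit read from the data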;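 further: 0% = DMSO wells and 100% = marimastat wells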
ADAM17 counter = inhibits human ADAM17 in ADAM10 exosite counter-screen. shares compounds with ADAM10 inh. 2,100 tested, 0.5% active. inhibition, % at 6.95 µM. ADAM17 QFRET peptide cleavage, EDANS fluorescence;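 active means mean triplicate inhibition above the solvent-only control wells' mean plus 3 SD, cut at about 12% in these data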;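 further: 0% = DMSO wells and 100% = marimastat wells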
* hit, by the source's call.

For O=S1(=O)c2ccc(N3CCSCC3)cc2Oc2ccccc2CN1Cc1cn(Cc2ccc(C(F)(F)F)cc2)nn1 the results were PLCg1 inh 0, ADAM10 inh 20*, PLC-beta3 inh 2, ADAM17 inh -1, ADAM10 confirm 10 and ADAM17 counter 3.
`FC(F)(F)c1ccccc1NC(=S)OC1CCC12CCC(c1ccccc1)CC2` (configuration not stated) gave PLCg1 inh 2, ADAM10 inh -8, PLC-beta3 inh -5 and ADAM17 inh -3.
Screening COc1ccccc1-c1csc(C(O)c2cccc(Cl)c2)n1 (configuration not stated) returned PLCg1 inh 3, TbMetRS inhib 0, ADAM10 inh 23*, PLC-beta3 inh 4, ADAM17 inh 8, ADAM10 confirm 6 and ADAM17 counter 2.
CCc1nnc(NC(=O)CSc2ncnc3c2oc2ccccc23)s1 was read as PLCg1 inh 2, TbMetRS inhib 0, ADAM10 inh 0, PLC-beta3 inh 4 and ADAM17 inh 0.
Screening CCOC(=O)c1ccc(N2C(=O)c3n[nH]c(-c4ccco4)c3C2c2cccc([N+](=O)[O-])c2)cc1 (configuration not stated) returned PLCg1 inh 13*, TbMetRS inhib 0, ADAM10 inh 33*, PLC-beta3 inh 2, ADAM17 inh 7, ADAM10 confirm 6 and ADAM17 counter 2.
Screening O=C(CNC(=O)c1nc[nH]c1C(=O)N1CCc2ccccc2C1)OCc1ccccc1 returned PLCg1 inh 7, TbMetRS inhib 0, ADAM10 inh 22*, PLC-beta3 inh 2, ADAM17 inh 3, ADAM10 confirm 0 and ADAM17 counter 0.
`CC(C)c1ccc(OCC(=O)NCc2ccccc2)cc1` gave PLCg1 inh 1, TbMetRS inhib -1, ADAM10 inh 78*, PLC-beta3 inh -1, ADAM17 inh 0, ADAM10 confirm 0 and ADAM17 counter 0.
CCCCCCCCN1C(=O)[C@@H](CC(=O)N2CCCC2)C[C@@]2(C(=O)OC)C1=C[C@H](C(C)(C)C)O[C@@H]2C was read as PLCg1 inh 1, ADAM10 inh -3, PLC-beta3 inh 2 and ADAM17 inh 0.
Screening O=C(NCCSc1ccccc1)c1ccc(Br)cc1 returned PLCg1 inh 5, TbMetRS inhib 0, ADAM10 inh -2, PLC-beta3 inh 0 and ADAM17 inh -6.
Screening COCCn1c(C)cc(C(=O)COC(=O)c2ccc(Cl)c(S(N)(=O)=O)c2)c1C returned PLCg1 inh 6, TbMetRS inhib 0, ADAM10 inh 1, PLC-beta3 inh 7 and ADAM17 inh 5.
Screening Cc1ccc(C)c(S(=O)(=O)N2CCC(c3nc4c(nnn4Cc4ccc(F)cc4)c(=O)[nH]3)CC2)c1 returned PLCg1 inh 7, TbMetRS inhib 0, ADAM10 inh 9, PLC-beta3 inh -2 and ADAM17 inh 8.
Cc1[nH]nc(-c2ccc(O)cc2O)c1-c1ccc(Cl)cc1 was read as PLCg1 inh -2, TbMetRS inhib -1, ADAM10 inh 20*, PLC-beta3 inh 0, ADAM17 inh 7, ADAM10 confirm 2 and ADAM17 counter 0.
For Cc1cc(C)cc(S(=O)(=O)c2cnc3ccccc3n2)c1 the results were PLCg1 inh -2, TbMetRS inhib -1, ADAM10 inh -3, PLC-beta3 inh -4 and ADAM17 inh -2.
For CC(=O)Nc1cccc(C(=O)OC(C(=O)c2ccc(C)c(C)c2)c2ccccc2)c1 (configuration not stated) the results were PLCg1 inh -1, TbMetRS inhib 0, ADAM10 inh 12, PLC-beta3 inh 3 and ADAM17 inh 3.
